Data published in ChEMBL document CHEMBL1124551, “Nucleic acid related compounds. 57. Synthesis, x-ray crystal structure, lipophilic partition properties, and antiretroviral activities of anomeric 3'-azido-2',3'-dideoxy-2,6-diaminopurine ribosides” (J Med Chem, 1989).

Assays:
MT4 [1] = experiment: Effective dose required to inhibit HIV-induced cytopathogenicity in human MT-4 cells; format: functional; settings: read-out: ED50 (the source's name)
In short: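 After 5 days at 37 °C, viable cells counted by trypan blue exclusion in a hemacytometer. ED₅₀ is the dose giving 50% protection against HIV-induced cytopathogenicity.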

[2] = Effective dose required to inhibit MSV-induced transformation in murine C3H cells; format: functional; settings: Mus musculus, read-out: ED50 (the source's name)
In short: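 Confluent mouse embryo C3H monolayers were infected with 80 focus-forming units of MSV for 90 min. Medium was then replaced with fresh medium holding graded compound concentrations. After 6 days at 37 °C, transformation was scored microscopically. ED₅₀ is the dose that inhibits transformation by 50%.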

[3] = Toxic dose required to cause an alteration of normal C3H cell morphology; format: functional, Mus musculus
In short: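 C3H cell cultures were exposed to graded compound concentrations and examined by microscope. TD is the dose that alters normal cell morphology.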

[4] = Ratio of CD50 and ED50 values against inhibition of HIV in MT-4 cells; format: functional, MT4
MT4 [5] = experiment: Cytotoxic dose required to reduce MT-4 cell viability by 50%

EC50 [2] [µM] | SMILES | EC50 (MT4 [1]) [µM] | TD [3] [µM] | Ratio [4] | CD50 (MT4 [5]) [µM]
6.2 | [N-]=[N+]=N[C@@H]1C[C@H](N2C=NC3C(=O)N=C(N)N=C32)O[C@@H]1CO (stereo not given in full) | 2.8 | >400 | 59 | 165
19 | Nc1nc(N)c2ncn([C@H]3CC[C@@H](CO)O3)c2n1 | 3.5 | > 200 | 115 | 404
